Active and inactive are the calls of the source. The rule behind the calls is not given here.
Experiments:
Experiment in all cases: calcium influx via other TRP channels, profiling panel, selectivity assay for TRPML3 agonist project, cell-based, Fura-2 calcium ratio, transfected HEK293, SAR round 1 (AID 2770)
[1] = target: Mucolipin-1 (Homo sapiens) (UniProt Q9GZU1)
Procedure, shortened: (§1)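 Test system: transfected or mock-transfected HEK293 cells carrying assorted TRP channels; input: 20-30 cells imaged per experiment; compound dosing: single 10 µM test compound dose applied by perfusion; schedule: compound at 20-25 h expression, 2 min recording; technique: ratiometric fluorescence imaging with 4 µM fura-2-AM calcium dye; read-out basis: Fura-2 ratio change in intracellular calcium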

[2] = test system: hTRPM2
Procedure, shortened: as §1

[3] = test system: hTRPC3
Procedure, shortened: as §1

[4] = target: Ion channel NompC (Danio rerio) (UniProt Q7T1G6); conditions: drTRPN1
Procedure, shortened: as §1

[5] = test system: mTRPV2
Procedure, shortened: as §1

[6] = test system: HEK cells; conditions: at 10 µM, active compounds read high
Procedure, shortened: as §1

[7] = test system: hTRPA1
Procedure, shortened: as §1

[8] = test system: mTRPML2 (mucolipin 2)
Procedure, shortened: as §1

[9] = hTRPML1 (NC) plasma membrane variant

Measured: Fura-2 340/380 ratio change

Mucolipin-1 (Homo sapiens), sequence (Q9GZU1 whole entry, looked up, the tested form may be a part): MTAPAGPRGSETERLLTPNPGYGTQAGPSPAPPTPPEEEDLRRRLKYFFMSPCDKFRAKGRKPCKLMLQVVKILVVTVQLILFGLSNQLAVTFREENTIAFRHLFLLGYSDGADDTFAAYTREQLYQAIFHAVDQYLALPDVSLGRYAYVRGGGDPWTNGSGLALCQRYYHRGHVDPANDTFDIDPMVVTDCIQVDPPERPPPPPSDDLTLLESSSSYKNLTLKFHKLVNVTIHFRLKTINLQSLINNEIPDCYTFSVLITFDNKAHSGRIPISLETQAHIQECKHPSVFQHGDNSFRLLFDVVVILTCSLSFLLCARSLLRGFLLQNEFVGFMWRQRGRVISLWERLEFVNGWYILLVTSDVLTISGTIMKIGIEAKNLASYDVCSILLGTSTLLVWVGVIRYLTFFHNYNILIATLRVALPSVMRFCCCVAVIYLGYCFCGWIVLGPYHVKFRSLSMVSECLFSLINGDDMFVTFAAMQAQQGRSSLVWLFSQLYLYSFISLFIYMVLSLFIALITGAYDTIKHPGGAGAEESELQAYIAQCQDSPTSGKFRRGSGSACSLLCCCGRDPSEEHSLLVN

CC1CCN(S(=O)(=O)c2ccc(C(C)C)cc2)CC1
inactive: [1]; hTRPML1 inactive; selective for TRPML3 | [1]; [9] inactive; selective for TRPML3 | [2] inactive; selective for TRPML3 | [3] inactive; selective for TRPML3 | [4] inactive; selective for TRPML3 | [5] inactive; selective for TRPML3 | [6] -0.008 | [7] inactive; selective for TRPML3 | [8] inactive; selective for TRPML3

Cc1ccc(S(=O)(=O)n2nccc2-c2c(-c3ccc(Cl)cc3)noc2C)cc1
inactive: [1]; hTRPML1 inactive; selective for TRPML3 | [1]; [9] inactive; selective for TRPML3 | [2] inactive; selective for TRPML3 | [3] inactive; selective for TRPML3 | [4] inactive; selective for TRPML3 | [5] inactive; selective for TRPML3 | [6] -0.005 | [7] inactive; selective for TRPML3 | [8] inactive; selective for TRPML3

CCOc1ccc(S(=O)(=O)N2CCCCCC2)c2ccccc12
inactive: [1]; hTRPML1 inactive; selective for TRPML3 | [1]; [9] inactive; selective for TRPML3 | [2] inactive; selective for TRPML3 | [3] inactive; selective for TRPML3 | [4] inactive; selective for TRPML3 | [5] inactive; selective for TRPML3 | [6] -0.011 | [7] inactive; selective for TRPML3 | [8] inactive; selective for TRPML3

Source: PubChem BioAssay AID2770 (The Scripps Research Institute Molecular Screening Center, 2010)
